*1 amine or outer side, *2 acyl side, *3 side chain or, on linkers, in order; H or OH if unused. Where a SMILES comes first, the peptide text is derived from it. Bridges are numbered along the chain shown (N, C = ends). [ ]: non-standard residue; d: D form. The star is where a group is joined. hTyr(3S-OH,4S-OH,3'-OSO3H) = N[C@H](C(=O)O)[C@H](O)[C@@H](O)c1ccc(O)c(OS(=O)(=O)O)c1; Orn(4R-OH,5R-OH) = O=C([C@H](C[C@@H](O)[C@@H](O)N[*:3])N[*:1])[*:2]; Pro(3S-OH,4S-Me) = C[C@H]1CN[C@H](C(=O)O)[C@H]1O; X1 = CCCCCOc1ccc(-c2cc(-c3ccc(C(=O)*)cc3)no2)cc1; Gln(3R-OH) = NC(=O)C[C@@H](O)[C@H](N)C(=O)O; Hyp = O=C(O)[C@@H]1C[C@@H](O)CN1

Common to all, as to format: functional
The nature of experiment [1]: Ratio of fAUC in ICR/Swiss neutropenic mouse at static dose of 0.90 mg/kg, ip after 24 hrs to MIC for Candida glabrata isolate 5376. Particulars: dose 0.9 mg/kg; route intraperitoneal.
A short description of experiment [2]: Ratio of AUC in ICR/Swiss neutropenic mouse at 1-Log kill dose of 2.0 mg/kg, ip after 24 hrs to MIC for Candida glabrata isolate 5376. To be noted: route intraperitoneal.
Experiment [3] in a line: Ratio of AUC in ICR/Swiss neutropenic mouse at static dose of 1.98 mg/kg, ip after 24 hrs to MIC for Candida albicans isolate 580. To be noted: route intraperitoneal.
In another experiment the test system is Nakaseomyces glabratus. The experiment can be described thus: Fungistatic activity against Candida glabrata isolate 32930 infected in ICR/Swiss neutropenic mouse after 24 hrs. The procedure, abridged: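 Neutropenic female ICR/Swiss mice received cyclophosphamide sc at 150 mg/kg on day −4, 100 mg/kg on day −1 and 100 mg/kg on day +2. Mice were infected iv via the tail vein, and ip micafungin in 0.15 M NaCl started 2 h later. Six dose levels from 0.078 to 80 mg/kg/24 h were given q24h for 4 days, 3 mice per dose. Kidney CFU were counted at 96 h. The static dose was derived from a sigmoid Emax (Hill) fit.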

The nature of experiment [4]: Ratio of fAUC in ICR/Swiss neutropenic mouse at 1-Log kill dose of 3.77 mg/kg, ip after 24 hrs to MIC for Candida glabrata isolate 35315. To be noted: route intraperitoneal.
The subject of another experiment is Candida albicans. The experiment can be described thus: Antifungal activity against Candida albicans isolate 98-210 infected in ICR/Swiss neutropenic mouse assessed as dose required for 1-log kill after 24 hrs. Summed up:
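Neutropenic mice (cyclophosphamide sc 150 mg/kg day −4, 100 mg/kg day −1 and +2) infected iv by tail vein 2 h before therapy. Micafungin given ip every 24 h for 4 days at six fourfold-spaced dose levels, 0.078–80 mg/kg/24 h, 3 mice per group. Kidney CFU read at 96 h. Hill-model fit; dose giving 1 log10 below start-of-therapy burden.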

A short description of experiment [5]: Ratio of AUC in ICR/Swiss neutropenic mouse at static dose of 2.53 mg/kg, ip after 24 hrs to MIC for Candida albicans isolate 98-17. Particulars: route intraperitoneal.

As to `CCCCCOc1ccc(-c2cc(-c3ccc(C(=O)N[C@H]4C[C@@H](O)[C@@H](O)NC(=O)[C@@H]5[C@@H](O)[C@@H](C)CN5C(=O)[C@H]([C@H](O)CC(N)=O)NC(=O)[C@H]([C@H](O)[C@@H](O)c5ccc(O)c(OS(=O)(=O)O)c5)NC(=O)[C@@H]5C[C@@H](O)CN5C(=O)[C@H]([C@@H](C)O)NC4=O)cc3)no2)cc1` [MICAFUNGIN] (X1-[Orn(4R-OH,5R-OH)]T[Hyp][hTyr(3S-OH,4S-OH,3'-OSO3H)][Gln(3R-OH)][Pro(3S-OH,4S-Me)]; lactam 1-C), the fAUC/MIC stood at 8.9 in experiment [1] and 4.33 in experiment [4]. In addition, the RatioAUC/MIC is reported as 7886 in experiment [2], 7857 in experiment [3] and 2333 in experiment [5]. In addition, the figures for the Activity in the experiment on Nakaseomyces glabratus and in the experiment on Candida albicans were 0.06 mg/kg and 10.4 mg/kg, respectively.

The values are drawn from ChEMBL document CHEMBL1275496, “In vivo pharmacodynamic target investigation for micafungin against Candida albicans and C. glabrata in a neutropenic murine candidiasis model” (Antimicrob Agents Chemother, 2008).
